≈ marks a conversion by molar mass, not a printed value.

These results are taken from ChEMBL document CHEMBL1143777, “Synthesis of some bioactive 2-bromo-5-methoxy-N'-[4-(aryl)-1,3-thiazol-2-yl]benzohydrazide derivatives” (2007).

The test system of one experiment is Staphylococcus aureus. As to the kind of experiment: Antibacterial activity against Staphylococcus aureus by disc diffusion method. The class given is functional. For orientation: Agar diffusion results depend on both activity and mobility in agar.
For a further experiment, the system named is Talaromyces marneffei. In words: Antifungal activity against Penicillium marneffei by serial plate dilution method. The experiment is classed as functional.
The subject of another experiment is Trichophyton benhamiae. In words: Antifungal activity against Trichophyton mentagrophytes by serial plate dilution method. The class given is functional, Arthroderma benhamiae.
For the next experiment, the system named is Aspergillus fumigatus. In words: Antifungal activity against Aspergillus fumigatus by serial plate dilution method. The experiment is classed as functional.
The subject of experiment [1] is Mus musculus. As to the kind of experiment: Analgesic activity against acetic acid-induced writhing in Swiss Albino mouse assessed as protection at 50 mg/kg, po. The experiment is classed as functional. The method, boiled down: (§1)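 Mice were dosed with the test agent or diclofenac sodium (2.5 mg/kg). One hour later, writhing was induced by ip injection of 0.6% acetic acid in distilled water at 10 ml/kg. Writhes were counted for 15 min right after the acetic acid injection, and percentage protection was calculated.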
In general terms: Writhing tests count abdominal constrictions after an irritant is injected.

A further experiment concerns Pseudomonas aeruginosa. As to the kind of experiment: Antibacterial activity against Pseudomonas aeruginosa by disc diffusion method. The class given is functional.
Another experiment deals with Aspergillus flavus. In words: Antifungal activity against Aspergillus flavus by serial plate dilution method. The experiment is classed as functional.
The test system of a further experiment is SF-268. As to the kind of experiment: Antiproliferative activity against SF268 cells assessed as growth at 100 uM after 48 hrs. The experiment is classed as functional. To be noted: Homo sapiens, SF-268, 48 h; read-out: Activity. The method, boiled down:
(§2)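 This was the NCI primary three-cell-line, one-dose screen (lung NCI-H, breast MCF-7, CNS SF-268). Cells were inoculated on preincubated microtiter plates, and the agent was added at a single concentration. Cultures were incubated for 48 h. The endpoint was determined with sulphorhodamine B protein staining, with negative growth values indicating cell kill.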

For the next experiment, the system named is Klebsiella pneumoniae. As to the kind of experiment: Antibacterial activity against Klebsiella pneumoniae by disc diffusion method. The class given is functional.
A further experiment deals with MOLT-4. As to the kind of experiment: Antiproliferative activity against MOLT4 cells after 48 hrs. The experiment is classed as functional. To be noted: Homo sapiens, MOLT-4, 48 h. In short, it runs like this: (§3)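 This was the NCI 60-cell-line panel (lung, colon, melanoma, renal, ovarian, CNS, leukemia), with compounds tested over a five-dose range.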
For another experiment, the system named is RPMI-8226. As to the kind of experiment: Antiproliferative activity against RPMI8226 cells after 48 hrs. To be noted: Homo sapiens, RPMI-8226, 48 h. The class given is functional. In short, it runs like this:
as §3

Another experiment has as its system SR. As to the kind of experiment: Antiproliferative activity against SR cells after 48 hrs. The experiment is classed as functional. To be noted: Homo sapiens. In short, it runs like this: as §3
Experiment [2] can be described thus: Antiproliferative activity against NCI-H cells assessed as growth at 100 uM after 48 hrs. The settings on record: Homo sapiens, read-out: Activity. The class given is functional. In short, it runs like this:
as §2

The subject of a further experiment is MCF7. In words: Antiproliferative activity against MCF7 cells assessed as growth at 100 uM after 48 hrs. The class given is functional. The settings on record: Homo sapiens, MCF7, 48 h; read-out: Activity. In short, it runs like this: as §2
A further experiment concerns Escherichia coli. In words: Antibacterial activity against Escherichia coli by disc diffusion method. The class given is functional.
In experiment [3] the test system is Mus musculus. In words: Analgesic activity against acetic acid-induced writhing in Swiss Albino mouse assessed as protection at 2.5 mg/kg, po. The class given is functional. In short, it runs like this:
as §1

[4] abbreviates: read-out: LC50 (the source's name).

For orientation: MIC means the lowest concentration found to suppress growth. A lower MIC goes with a more susceptible organism. Consider `COc1ccc(Br)c(C(=O)NNc2nc(-c3cc4cc(Br)ccc4oc3=O)cs2)c1`, for which the MIC stood at 50 µg/mL (≈ 90.7 µM) with Staphylococcus aureus, 12.5 µg/mL (≈ 22.7 µM) against Talaromyces marneffei, 12.5 µg/mL (≈ 22.7 µM) against Trichophyton benhamiae and 10 µg/mL (≈ 18.1 µM) with Aspergillus fumigatus. Also, the Activity in the experiment on Mus musculus [1] stood at 50%.
Regarding `COc1ccc(Br)c(C(=O)NNc2nc(-c3ccc(Cl)cc3)cs2)c1`, the MIC in the experiment on Pseudomonas aeruginosa, against Aspergillus flavus and in the experiment with Trichophyton benhamiae was 50 µg/mL (≈ 114 µM) throughout. In the experiment with Mus musculus [1], the Activity was 43.75%.
With `COc1ccc(-c2csc(NNC(=O)c3cc(OC)ccc3Br)n2)cc1`, the MIC in the experiment with Pseudomonas aeruginosa and in the experiment with Aspergillus fumigatus was 50 µg/mL (≈ 115 µM) each time. Moreover, the Activity in the experiment with Mus musculus [1] amounted to 25%.
A word on the GI50: it is the concentration giving 50% growth inhibition. In general, TGI refers to the concentration at which net growth stops. Low values mean greater sensitivity of the cells, high ones lower sensitivity of the cells. With `COc1ccc(Br)c(C(=O)NNc2nc(-c3ccc(O)c(C(N)=O)c3)cs2)c1`, the results for the growth at 100 µM (with SF-268; in experiment [2]; with MCF7) were 55%, 17% and 19%, respectively. Besides, the MIC stood at 12.5 µg/mL (≈ 27 µM) in the experiment on Klebsiella pneumoniae; 12.5 µg/mL (≈ 27 µM) in the experiment on Staphylococcus aureus; 12.5 µg/mL (≈ 27 µM) against Talaromyces marneffei; 60 µg/mL (≈ 130 µM) against Aspergillus flavus; 12.5 µg/mL (≈ 27 µM) with Trichophyton benhamiae; 12.5 µg/mL (≈ 27 µM) against Aspergillus fumigatus. In the experiment with Mus musculus [1], the Activity was 56.25%. Further, the 50% growth inhibitory concentration (GI50) in the experiment on MOLT-4 is 22.6 µM; with RPMI-8226, 27.9 µM; in the experiment on SR it was 29.8 µM. Besides, the figures for the TGI in the experiment with MOLT-4, in the experiment with RPMI-8226 and in the experiment on SR were 57 µM, 92.5 µM and ≥ 100 µM, respectively. In addition, the CC50 in the experiment on MOLT-4 (setting [4]), with RPMI-8226 (setting [4]) and in the experiment with SR (setting [4]) was ≥ 100 µM in each case.
As for `COc1ccc(Br)c(C(=O)NNc2nc(-c3ccc(O)c(O)c3)cs2)c1`, the growth at 100 µM in the experiment with SF-268 is 111%; in experiment [2] it was 101%; in the experiment on MCF7, 86%. Besides, the MIC in the experiment on Escherichia coli came to 50 µg/mL (≈ 115 µM); in the experiment with Klebsiella pneumoniae, 12.5 µg/mL (≈ 28.7 µM); in the experiment on Pseudomonas aeruginosa, 6.25 µg/mL (≈ 14.3 µM); against Staphylococcus aureus, 50 µg/mL (≈ 115 µM); against Aspergillus flavus, 12.5 µg/mL (≈ 28.7 µM); against Aspergillus fumigatus, 50 µg/mL (≈ 115 µM). In addition, the Activity in the experiment on Mus musculus [1] is given as 12.5%.
Regarding `COc1ccc(Br)c(C(=O)NNc2nc(-c3ccnc(Cl)c3)cs2)c1`, the results for the growth at 100 µM (in the experiment with SF-268; in [2]; in the experiment on MCF7) were 111%, 95% and 87%, respectively. The MIC against Klebsiella pneumoniae was found to be 50 µg/mL (≈ 114 µM); against Talaromyces marneffei, 12.5 µg/mL (≈ 28.4 µM); against Aspergillus flavus it was 50 µg/mL (≈ 114 µM); against Trichophyton benhamiae, 12.5 µg/mL (≈ 28.4 µM); against Aspergillus fumigatus it was 12.5 µg/mL (≈ 28.4 µM). Also, in the experiment on Mus musculus [1], the Activity was found to be 37.5%.
Take `COc1ccc(Br)c(C(=O)NNc2nc(-c3cc4ccccc4oc3=O)cs2)c1`: the results for the MIC against Escherichia coli, with Staphylococcus aureus and against Talaromyces marneffei were 50 µg/mL (≈ 106 µM), 50 µg/mL (≈ 106 µM) and 12.5 µg/mL (≈ 26.5 µM), respectively. Besides, the Activity with Mus musculus [1] was 37.5%.
Take `COc1ccc(Br)c(C(=O)NNc2nc(-c3ccccc3)cs2)c1`: the Activity in the experiment with Mus musculus [1] turned out to be 12.5%.
In the case of `O=C([O-])Cc1ccccc1Nc1c(Cl)cccc1Cl.[Na+]` [DICLOFENAC SODIUM], the Activity in the experiment with Mus musculus [3] came out at 62.5%.
For `CCC(C)n1ncn(-c2ccc(N3CCN(c4ccc(OC[C@H]5CO[C@](Cn6cncn6)(c6ccc(Cl)cc6Cl)O5)cc4)CC3)cc2)c1=O` (stereo not given in full) [ITRACONAZOLE], the MIC with Talaromyces marneffei, against Aspergillus flavus, in the experiment on Trichophyton benhamiae and in the experiment with Aspergillus fumigatus was < 16 µg/mL each time.
